The values that follow come from ChEMBL document CHEMBL5042480, “3CL Protease Inhibitors with an Electrophilic Arylketone Moiety as Anti-SARS-CoV-2 Agents” (J Med Chem, 2022).

The nature of data set [1]: Drug metabolism in rat hepatocytes assessed as CYP450-catalysed oxidative pathway mediated metabolite formation at 10 uM incubated upto 2 hrs by LC/UV/MS analysis. The class given is ADME, cell-based, Hepatocyte. The method, boiled down: (§1)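 Hepatocytes were suspended at 6 × 10^5 viable cells/mL in KHB buffer and given compound at 10 μM. Incubation was 0 and 2 h at 37 °C under 5% CO2, stopped with acetonitrile. After centrifugation, supernatant metabolites were analysed by LC/UV/MS.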

For data set [2], the target named is Voltage-gated inwardly rectifying potassium channel KCNH2 (Homo sapiens, UniProt Q12809). Briefly: Inhibition of hERG expressed in CHO cells at > 100 uM by whole-cell patch-clamp voltage-clamp method. The class given is toxicity, cell-based. The method, boiled down:
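hERG tail current was recorded by automated whole-cell patch clamp in CHO cells stably expressing hERG at room temperature. The pulse was +40 mV for 500 ms, then a ramp to −80 mV, repeated every 5 s. Compound was applied cumulatively at 5 min intervals. Verapamil served as positive control and DMSO as vehicle.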
For orientation: hERG is a cardiac potassium channel; its block is linked to QT prolongation.

For data set [3], the target named is Cytochrome P450 3A4 (Homo sapiens, UniProt P08684). Briefly: Inhibition of CYP3A4 in human liver microsome at 10 uM. To be noted: microsomes. The class given is toxicity. The method, boiled down:
(§2)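 Human liver microsomes (0.1 mg protein/mL) were mixed with compound at 10 μM and probe substrates in phosphate buffer pH 7.4: tacrine (CYP1A2), paclitaxel (2C8), tolbutamide (2C9), dextromethorphan (2D6) and midazolam (3A4). Reactions were started with an NADPH-generating system, run 10 min at 37 °C and stopped with acetonitrile. Metabolites were measured by LC/MS/MS and activity expressed as % remaining versus the no-inhibitor control.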

Data set [4] is described as follows: Drug metabolism in human hepatocytes assessed as amide hydrolysis mediated HC-5 metabolite formation at 10 uM incubated upto 2 hrs by LC/UV/MS analysis. The class given is ADME, cell-based, Hepatocyte. An outline of the steps:
as §1

Data set [5] is described as follows: AUC (0 to 7 hrs) in overnight-fasted Wistar rat at 0.1 mg/kg, iv measured upto 7 hrs by quadrupole mass spectrometry coupled UFLC analysis. The class given is ADME, organism-based. Details: route intravenous, dose 0.1 mg/kg, time <=7. The note with it: in vivo. The method, boiled down:
(§3)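 Male Wistar rats, conscious and unrestrained, were given the compound in saline at 4 mL/kg, either as an i.v. bolus via the left jugular vein or by oral gavage. Heparinized blood was drawn from a cannula at set times up to 7 h and the plasma analysed by LC-MS/MS. AUC0–7 and AUC0–∞ came from noncompartmental trapezoidal analysis; mean ± SD, n = 5.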

Data set [6] is described as follows: Apparent total clearance in overnight-fasted Wistar rat at 0.5 mg/kg, po measured upto 7 hrs by quadrupole mass spectrometry coupled UFLC analysis. The class given is ADME, organism-based. The note with it: in vivo, read-out: CLt/F (converted). An outline of the steps:
(§4)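 Conscious, freely moving male Wistar rats received compound in saline at 4 mL/kg, either i.v. via jugular vein at 0.1 mg/kg or by oral gavage at 0.5 mg/kg. Cannula blood was sampled up to 7 h and plasma measured by LC-MS/MS. Analysis was noncompartmental (trapezoidal AUC); Cmax and tmax were taken as observed, and t1/2 from log-linear terminal regression over at least 3 points. Mean ± SD, n = 5.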

For data set [7], the system named is SARS-CoV-2. Briefly: Antiviral activity against SARS coronavirus 2 infected in African green monkey VeroE6/TMPRSS2 cells upto 10 uM in presence of MDR-1 inhibitor CP-100356 measured after 24 hrs post-infection by qRT-PCR analysis. The class given is functional, organism-based. The note with it: Severe acute respiratory syndrome coronavirus 2; Vero; dose microM <=10, time 24.0 hrs. For orientation: Real-time PCR tracks product formation cycle by cycle.

Data set [8] can be described thus: Drug metabolism in rat hepatocytes assessed as amide hydrolysis mediated HC-7 metabolite formation at 10 uM incubated upto 2 hrs by LC/UV/MS analysis. The class given is ADME, cell-based, Hepatocyte. The method, boiled down:
as §1

For data set [9], the system named is TK6. Briefly: Mutagenicity against human TK6 cells assessed as induction of micronuclei formation by Micro-flow assay. The class given is toxicity, cell-based. The method, boiled down:
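Human TK6 lymphoblastoid cells were treated either 3 h with 1% S9 followed by 21 h recovery, or continuously for 24 h without S9, at 37 °C under 5% CO2. Relative population doubling was used for cytotoxicity. Positive controls were cyclophosphamide and mitomycin C.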

The nature of data set [10]: MRT (total) in overnight-fasted Wistar rat at 0.1 mg/kg, iv measured upto 7 hrs by quadrupole mass spectrometry coupled UFLC analysis. The class given is ADME, organism-based. To be noted: in vivo. An outline of the steps:
as §4

Data set [11] is described as follows: Drug metabolism in rat hepatocytes assessed as amide hydrolysis mediated HC-6 metabolite formation at 10 uM incubated upto 2 hrs by LC/UV/MS analysis. The class given is ADME, cell-based, Hepatocyte. An outline of the steps:
as §1

Data set [12] in a line: Protein binding in rat plasma incubated for 6 hrs by quadrupole mass spectrometry coupled UFLC analysis. The note with it: read-out: PPB. The class given is ADME, cell-free.
Data set [13] can be described thus: AUC (0 to infinity) in overnight-fasted Wistar rat at 0.5 mg/kg, po measured upto 7 hrs by quadrupole mass spectrometry coupled UFLC analysis. The class given is ADME, organism-based. The arrangement: route oral, dose 0.5 mg/kg, time <=7. To be noted: in vivo. An outline of the steps:
as §3

Data set [14] is described as follows: AUC (0 to infinity) in overnight-fasted Wistar rat at 0.1 mg/kg, iv measured upto 7 hrs by quadrupole mass spectrometry coupled UFLC analysis. The class given is ADME, organism-based. The arrangement: route intravenous, dose 0.1 mg/kg, time <=7. The note with it: in vivo. An outline of the steps:
as §3

For data set [15], the target named is Cytochrome P450 2D6 (Homo sapiens, UniProt P10635). Briefly: Inhibition of CYP2D6 in human liver microsome at 10 uM. The class given is toxicity. To be noted: microsomes. An outline of the steps: as §2
(Microsomes from liver hold many membrane-bound enzymes, among them those of drug oxidation.)

Data set [16] can be described thus: Inhibition of recombinant C-terminal His-tagged SARS coronavirus 1 3CL protease using Boc-Abu-Tle-Leu-Gln-AMC as substrate incubated for 5 mins by Cheng-Prusoff equation analysis. The arrangement: species or system Severe acute respiratory syndrome-related coronavirus.
Data set [17] can be described thus: MRT (total) in overnight-fasted Wistar rat at 0.5 mg/kg, po measured upto 7 hrs by quadrupole mass spectrometry coupled UFLC analysis. The class given is ADME, organism-based. The note with it: in vivo. An outline of the steps: as §4
A short description of data set [18]: Apparent permeability in human Caco-2 monolayer cells at 1 uM and measured upto 120 mins by LC-MS/MS analysis. The class given is ADME, cell-based. The method, boiled down: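 Caco-2 monolayers were grown 21 days on 3.0 μm-pore inserts. They were preincubated 30 min at 37 °C in HBSS with 10 mM HEPES, pH 7.4, and TEER was checked before and after. Transport of compound at 1 μM was run at 37 °C, quantified by LC-MS/MS, and converted to apparent permeability.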

Data set [19] in a line: Drug metabolism in human hepatocytes assessed as amide hydrolysis mediated HC-7 metabolite formation at 10 uM incubated upto 2 hrs by LC/UV/MS analysis. The class given is ADME, cell-based, Hepatocyte. An outline of the steps:
as §1

Data set [20] in a line: Stability in rat plasma assessed as compound degradation incubated for 6 hrs by quadrupole mass spectrometry coupled UFLC analysis. The class given is ADME, cell-free. The method, boiled down: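 Compound at 1 μM was incubated in rat plasma at 37 °C for 0, 1, 2 and 6 h. Remaining concentration was measured by LC/MS/MS.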
Data set [21] has as its target Cytochrome P450 2C9 (Homo sapiens, UniProt P11712). The data set can be described thus: Inhibition of CYP2C9 in human liver microsome at 10 uM. The class given is toxicity. The note with it: microsomes. An outline of the steps: as §2

Molecules are shown by their SMILES. Calls of active or inactive are those of the source. No cut-off for these calls is given here.

Sequence of Cytochrome P450 3A4 (P08684 whole entry): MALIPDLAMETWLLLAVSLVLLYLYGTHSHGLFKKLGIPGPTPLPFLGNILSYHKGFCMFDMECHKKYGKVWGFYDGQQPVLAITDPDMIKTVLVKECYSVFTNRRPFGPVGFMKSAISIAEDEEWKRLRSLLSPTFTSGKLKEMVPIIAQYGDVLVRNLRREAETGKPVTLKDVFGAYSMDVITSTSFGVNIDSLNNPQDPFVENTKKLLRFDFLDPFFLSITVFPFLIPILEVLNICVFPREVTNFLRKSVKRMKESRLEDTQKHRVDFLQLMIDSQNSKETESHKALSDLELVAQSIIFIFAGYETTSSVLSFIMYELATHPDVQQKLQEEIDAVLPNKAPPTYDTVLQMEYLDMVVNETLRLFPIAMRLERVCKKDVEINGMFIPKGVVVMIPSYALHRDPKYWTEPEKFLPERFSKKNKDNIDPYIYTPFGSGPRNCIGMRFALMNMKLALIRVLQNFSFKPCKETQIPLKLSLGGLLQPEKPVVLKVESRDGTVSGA
Sequence of Cytochrome P450 2D6 (P10635 whole entry): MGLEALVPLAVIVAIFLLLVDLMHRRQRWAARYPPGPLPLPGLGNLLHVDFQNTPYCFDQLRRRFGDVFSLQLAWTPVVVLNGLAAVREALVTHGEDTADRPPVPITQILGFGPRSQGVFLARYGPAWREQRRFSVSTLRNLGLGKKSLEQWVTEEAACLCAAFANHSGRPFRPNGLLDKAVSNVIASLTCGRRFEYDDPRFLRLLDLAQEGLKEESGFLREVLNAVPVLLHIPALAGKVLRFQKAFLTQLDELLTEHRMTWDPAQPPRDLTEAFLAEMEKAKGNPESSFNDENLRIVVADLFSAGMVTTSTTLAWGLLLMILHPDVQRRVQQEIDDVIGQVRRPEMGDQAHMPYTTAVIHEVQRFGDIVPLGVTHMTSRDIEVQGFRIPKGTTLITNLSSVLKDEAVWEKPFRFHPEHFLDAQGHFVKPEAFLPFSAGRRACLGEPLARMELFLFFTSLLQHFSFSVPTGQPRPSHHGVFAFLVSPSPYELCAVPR
Sequence of Voltage-gated inwardly rectifying potassium channel KCNH2 (Q12809 whole entry): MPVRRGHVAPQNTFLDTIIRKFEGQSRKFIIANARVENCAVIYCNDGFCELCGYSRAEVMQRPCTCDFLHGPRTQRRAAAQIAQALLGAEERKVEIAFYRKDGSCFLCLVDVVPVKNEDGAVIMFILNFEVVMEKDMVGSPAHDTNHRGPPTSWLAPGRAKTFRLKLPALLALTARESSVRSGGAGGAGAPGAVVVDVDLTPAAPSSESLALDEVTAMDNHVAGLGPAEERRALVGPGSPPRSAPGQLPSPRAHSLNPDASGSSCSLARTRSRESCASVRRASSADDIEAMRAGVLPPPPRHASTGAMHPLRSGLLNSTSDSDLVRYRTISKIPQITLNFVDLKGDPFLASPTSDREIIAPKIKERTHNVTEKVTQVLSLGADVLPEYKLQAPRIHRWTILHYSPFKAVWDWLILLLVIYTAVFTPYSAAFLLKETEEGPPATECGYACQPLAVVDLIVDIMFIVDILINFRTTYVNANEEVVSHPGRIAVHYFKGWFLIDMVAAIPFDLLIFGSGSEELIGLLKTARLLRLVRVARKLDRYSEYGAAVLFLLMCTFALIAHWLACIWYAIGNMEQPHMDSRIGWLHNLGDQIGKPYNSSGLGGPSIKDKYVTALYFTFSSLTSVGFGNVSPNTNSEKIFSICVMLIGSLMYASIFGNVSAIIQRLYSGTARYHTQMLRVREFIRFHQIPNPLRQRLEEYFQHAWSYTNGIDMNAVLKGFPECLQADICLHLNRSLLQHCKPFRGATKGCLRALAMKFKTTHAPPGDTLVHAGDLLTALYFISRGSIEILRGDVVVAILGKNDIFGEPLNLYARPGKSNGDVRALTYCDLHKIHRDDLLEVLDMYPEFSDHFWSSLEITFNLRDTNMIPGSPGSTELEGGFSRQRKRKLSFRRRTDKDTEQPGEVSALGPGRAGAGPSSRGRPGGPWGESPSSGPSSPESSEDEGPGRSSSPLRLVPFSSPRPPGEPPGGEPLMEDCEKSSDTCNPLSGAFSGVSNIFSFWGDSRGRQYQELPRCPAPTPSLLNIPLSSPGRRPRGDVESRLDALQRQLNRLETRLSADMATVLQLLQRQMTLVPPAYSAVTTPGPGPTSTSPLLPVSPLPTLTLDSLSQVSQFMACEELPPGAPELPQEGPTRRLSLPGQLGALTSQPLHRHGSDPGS
Sequence of Cytochrome P450 2C9 (P11712 whole entry): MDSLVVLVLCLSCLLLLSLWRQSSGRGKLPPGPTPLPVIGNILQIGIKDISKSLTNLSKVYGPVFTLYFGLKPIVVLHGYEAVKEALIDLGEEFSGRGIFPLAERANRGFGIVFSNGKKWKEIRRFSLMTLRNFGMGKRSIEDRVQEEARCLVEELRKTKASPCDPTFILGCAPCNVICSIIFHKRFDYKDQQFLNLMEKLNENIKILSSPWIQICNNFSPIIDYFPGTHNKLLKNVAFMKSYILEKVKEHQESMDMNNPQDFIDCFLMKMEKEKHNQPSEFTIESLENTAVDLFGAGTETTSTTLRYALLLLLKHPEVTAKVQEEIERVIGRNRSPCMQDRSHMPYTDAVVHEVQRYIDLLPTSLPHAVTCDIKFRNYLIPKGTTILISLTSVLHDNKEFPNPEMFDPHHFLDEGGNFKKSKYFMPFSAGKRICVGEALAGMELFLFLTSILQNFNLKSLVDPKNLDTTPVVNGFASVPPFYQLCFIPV

By AUC(0-t) is commonly meant the area under the concentration-time curve up to a stated or last time point. By MRT is commonly meant the average time that molecules of a dose stay in the body. The term AUC(0-inf) denotes total exposure, with the tail of the curve extrapolated. The term Ki denotes the dissociation constant of the complex between target and ligand, obtained from inhibition or displacement. Broadly, the Papp is the rate of passage across a membrane or cell layer, normalised by area and donor concentration. With `COc1cccc2[nH]c(C(=O)N[C@@H](CC(C)C)C(=O)N[C@@H](C[C@@H]3CCNC3=O)C(=O)c3nc4ccccc4s3)cc12`, the Drug metabolism entry in [1], in data set [4], in data set [8], in data set [11] and in [19] was “Metabolite_Detected” in each case. Besides, the “inhibition (INH)” value in data set [2] is recorded as “Not Active”; in data set [3], “Not Active”; in data set [15], “Active”; in data set [21], “Not Active”. In data set [5], the AUC(0-t) is 19.3 ng·h/mL. For the same compound, the CL/F in [6] was 2650 mL/min/kg. Further, the outcome in [7] was Active. Besides, the Activity result in data set [9] is recorded as “Non-Toxic”. In addition, the MRT in data set [10] is 29.6 min; in data set [17], 13.2 h. For the same compound, the fraction unbound at 6 h in data set [12] worked out at 0.01. Besides, the area under the curve AUC(0-inf) in [13] was 3.49 ng·h/mL; in data set [14], 19.7 ng·h/mL. In addition, in data set [16], the inhibitory constant (Ki) is 6.3 nM. The apparent permeability coefficient (Papp) at 2 h, 1 µM in [18] came to 18.9 ×10⁻⁶ cm/s. In addition, the Stability result in [20] is on record as “Stable”.
